According to ChEMBL document CHEMBL1142519, “Synthesis and antiprotozoal activity of cationic 2-phenylbenzofurans” (J Med Chem, 2008):
Active and inactive are the calls of the source. The rule behind the calls is not given here.

Key:
[1] = test system: L6; assay: Cytotoxicity against rat L6 cells; type: cell-based
Outline: (§1)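 IC50 values in µM, each the average of duplicate determinations. Parasites were T. b. rhodesiense STIB900 and axenic amastigotes of L. donovani MHOM/SD/62/1S-CL2D. Cytotoxicity was run on rat L6 myoblast cells.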

[2] = Selectivity index, ratio of IC50 for rat L6 cells to IC50 for Leishmania donovani MHOM/SD/62/1S-CL2D; type: toxicity, cell-based; details: read-out: Ratio IC50
Outline: (§2)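 Ratio of the L6 rat myoblast cytotoxicity IC50 to the IC50 against the parasite named in the line. Each IC50 is the average of duplicate determinations.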

[3] = test system: Leishmania donovani; assay: Antileishmanial activity against Leishmania donovani MHOM/SD/62/1S-CL2D axenic amastigotes; type: functional, organism-based; outline: as §1
[4] = test system: Plasmodium falciparum; assay: Antiplasmodial activity against chloroquine-resistant Plasmodium falciparum K1; type: functional, organism-based
Outline: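 In vitro IC50 against chloroquine-resistant P. falciparum K1, reported as the average of duplicate determinations.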

[5] = Selectivity index, ratio of IC50 for rat L6 cells to IC50 for chloroquine-resistant Plasmodium falciparum K1; type: toxicity, cell-based; details: read-out: Ratio IC50; outline: as §2
[6] = test system: Trypanosoma brucei rhodesiense; assay: Antitrypanosomal activity against Trypanosoma brucei rhodesiense STIB 900 infected acute mouse model assessed as survival time at 5 mg/kg, ip administered daily for 4 days; type: functional; details: route intraperitoneal
Outline: (§3)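 STIB900 acute mouse model of T. b. rhodesiense infection, with intraperitoneal dosing. Read-out is the average days of survival of treated mice. Cures are counted as mice that survive and stay parasite-free for 60 days.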

[7] = Selectivity index, ratio of IC50 for rat L6 cells to IC50 for Trypanosoma brucei rhodesiense STIB 900; type: toxicity, cell-based; details: read-out: Ratio IC50; outline: as §2
[8] = test system: Trypanosoma brucei rhodesiense; assay: Antitrypanosomal activity against Trypanosoma brucei rhodesiense STIB 900 bloodstream trypomastigotes; type: functional, organism-based; outline: as §1
[9] = test system: Trypanosoma brucei rhodesiense; assay: Antitrypanosomal activity against Trypanosoma brucei rhodesiense STIB 900 infected acute mouse model assessed as survival time at 1 mg/kg, ip administered daily for 4 days; type: functional; details: route intraperitoneal; outline: as §3
[10] = test system: Trypanosoma brucei rhodesiense; assay: Antitrypanosomal activity against Trypanosoma brucei rhodesiense STIB 900 infected acute mouse model assessed as cured mouse at 1 mg/kg, ip daily for 4 days; type: functional, organism-based; parameters: dose 1 mg/kg
Outline: (§4)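 STIB900 acute mouse model of trypanosomiasis with intraperitoneal dosing. The regimens were daily for 4 days at 20, 5 or 1 mg/kg, or a single 10 mg/kg dose. A cure is a mouse that survives and is parasite-free for 60 days. Average days of survival are also recorded.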

[11] = test system: Trypanosoma brucei rhodesiense; assay: Antitrypanosomal activity against Trypanosoma brucei rhodesiense STIB 900 infected acute mouse model assessed as cured mouse at 10 mg/kg, ip; type: functional, organism-based; parameters: dose 10 mg/kg; outline: as §4
[12] = test system: Trypanosoma brucei rhodesiense; assay: Antitrypanosomal activity against Trypanosoma brucei rhodesiense STIB 900 infected acute mouse model assessed as survival time at 20 mg/kg, ip administered daily for 4 days; type: functional; details: route intraperitoneal; outline: as §3
[13] = test system: Trypanosoma brucei rhodesiense; assay: Antitrypanosomal activity against Trypanosoma brucei rhodesiense STIB 900 infected acute mouse model assessed as cured mouse at 5 mg/kg, ip daily for 4 days; type: functional, organism-based; parameters: dose 5 mg/kg; outline: as §4
[14] = test system: Trypanosoma brucei rhodesiense; assay: Antitrypanosomal activity against Trypanosoma brucei rhodesiense STIB 900 infected acute mouse model assessed as cured mouse at 20 mg/kg, ip daily for 4 days; type: functional, organism-based; parameters: dose 20 mg/kg; outline: as §4
[15] = test system: Trypanosoma brucei rhodesiense; assay: Antitrypanosomal activity against Trypanosoma brucei rhodesiense STIB 900 infected acute mouse model assessed as cured mouse at 8 mg/kg, ip daily for 4 days; type: functional, organism-based; parameters: dose 8 mg/kg
[16] = test system: Trypanosoma brucei rhodesiense; assay: Antitrypanosomal activity against Trypanosoma brucei rhodesiense STIB 900 infected acute mouse model assessed as cured mouse at 2 mg/kg, ip daily for 4 days; type: functional, organism-based; parameters: dose 2 mg/kg
[17] = test system: Trypanosoma brucei rhodesiense; assay: Antitrypanosomal activity against Trypanosoma brucei rhodesiense STIB 900 infected acute mouse model assessed as survival time at 8 mg/kg, ip administered daily for 4 days; type: functional; details: route intraperitoneal
[18] = test system: Trypanosoma brucei rhodesiense; assay: Antitrypanosomal activity against Trypanosoma brucei rhodesiense STIB 900 infected acute mouse model assessed as survival time at 2 mg/kg, ip administered daily for 4 days; type: functional; details: route intraperitoneal
[19] = test system: Trypanosoma brucei rhodesiense; assay: Antitrypanosomal activity against Trypanosoma brucei rhodesiense STIB 900 infected acute mouse model assessed as survival time at 10 mg/kg, ip; type: functional; details: route intraperitoneal; outline: as §3

CC(C)NC(=N)c1ccc(-c2cc3cc(C(=N)NC(C)C)ccc3o2)cc1
IC50 [1]: > 198000 nM | selectivity ratio [2]: > 125 | IC50 [3]: 1600 nM | IC50 [4]: 73 nM | selectivity ratio [5]: > 2710 | Survival [6]: >53 days | selectivity ratio [7]: > 1580 | IC50 [8]: 125 nM | Survival [9]: 15.3 days | Activity [10]: inactive | Activity [11]: inactive

N=C(N)c1ccc(-c2cc3ccc(C(=N)N)cc3[nH]2)cc1 [DAPI]
IC50 [1]: 860 nM | Survival [12]: >60 days | Activity [13]: inactive | IC50 [4]: 3 nM | selectivity ratio [5]: 287 | Survival [6]: >40.8 days | Activity [14]: Active | selectivity ratio [7]: 51 | IC50 [8]: 17 nM

Nc1nc(N)nc(Nc2ccc([As]3SCC(CO)S3)cc2)n1 (centres undefined) [MELARSOPROL]
Activity [15]: Active | Activity [16]: Active | Survival [9]: >51.5 days | Activity [10]: Active | Survival [17]: >60 days | Survival [18]: >60 days

COc1cc(C(=N)N)cc2cc(-c3ccc(C(=N)N)cc3)oc12
IC50 [1]: 30700 nM | selectivity ratio [2]: 10 | Activity [13]: Active | IC50 [3]: 3000 nM | IC50 [4]: 6 nM | selectivity ratio [5]: 5120 | Survival [6]: >60 days | selectivity ratio [7]: 5120 | Survival [19]: >44 days | IC50 [8]: 6 nM | Survival [9]: 27.3 days | Activity [10]: inactive

COc1cc(C2=NCCN2)cc2cc(-c3ccc(C4=NCCN4)cc3)oc12
IC50 [1]: 19900 nM | selectivity ratio [2]: 5 | Survival [12]: 11.5 days | IC50 [3]: 4500 nM | IC50 [4]: 32 nM | selectivity ratio [5]: 622 | Activity [14]: inactive | selectivity ratio [7]: 160 | IC50 [8]: 124 nM

N=C(N)c1ccc(-c2cc3cc(C(=N)N)ccc3o2)c(O)c1
IC50 [1]: 33300 nM | selectivity ratio [2]: 19 | IC50 [3]: 1800 nM | IC50 [4]: 4 nM | selectivity ratio [5]: 8320 | Survival [6]: >54.5 days | selectivity ratio [7]: 16600 | Survival [19]: >55.3 days | IC50 [8]: 2 nM | Survival [9]: 34.8 days | Activity [10]: inactive

CC(C)NC(=N)c1ccc(-c2cc3cc(C(=N)NC(C)C)cc(O)c3o2)cc1
IC50 [1]: > 185000 nM | selectivity ratio [2]: > 9 | Activity [13]: Active | IC50 [3]: 20000 nM | IC50 [4]: 56 nM | selectivity ratio [5]: > 3300 | Survival [6]: >60 days | selectivity ratio [7]: > 6610 | Survival [19]: >36.3 days | IC50 [8]: 28 nM | Survival [9]: >19.8 days | Activity [10]: inactive

N=C(N)c1ccc(-c2cc3cc(C(=N)N)cc(O)c3o2)c(O)c1
IC50 [1]: 2100 nM | selectivity ratio [2]: 0.2 | IC50 [3]: 14000 nM | IC50 [4]: 61 nM | selectivity ratio [5]: 34 | Survival [6]: >56.8 days | selectivity ratio [7]: 117 | Survival [19]: >49.5 days | IC50 [8]: 18 nM | Survival [9]: >33.5 days

CC(C)NC(=N)c1ccc(-c2cc3cc(C(=N)NC(C)C)cc(O)c3o2)c(O)c1
IC50 [1]: > 179000 nM | selectivity ratio [2]: > 4 | Activity [13]: Active | IC50 [3]: 46000 nM | IC50 [4]: 310 nM | selectivity ratio [5]: > 577 | Survival [6]: >60 days | selectivity ratio [7]: > 7780 | Survival [19]: >50.7 days | IC50 [8]: 23 nM | Survival [9]: 26.3 days | Activity [10]: inactive

Oc1cc(C2=NCCN2)ccc1-c1cc2cc(C3=NCCN3)ccc2o1
IC50 [1]: 150000 nM | selectivity ratio [2]: 26 | IC50 [3]: 5800 nM | IC50 [4]: 6 nM | selectivity ratio [5]: 25000 | Survival [6]: >60 days | selectivity ratio [7]: 18800 | Survival [19]: 23.5 days | IC50 [8]: 8 nM | Survival [9]: 20 days | Activity [10]: inactive | Activity [11]: inactive

N=C(N)c1ccc(-c2cc3cc(C(=N)N)cc(O)c3o2)cc1
IC50 [1]: 184000 nM | selectivity ratio [2]: 35 | Activity [13]: Active | IC50 [3]: 5300 nM | IC50 [4]: 47 nM | selectivity ratio [5]: 3920 | Survival [6]: >60 days | selectivity ratio [7]: 61300 | Survival [19]: >43 days | IC50 [8]: 3 nM | Survival [9]: >30.8 days

N=C(N)c1ccc(O)c(-c2cc3cc(C(=N)N)ccc3o2)c1
IC50 [1]: > 217000 nM | selectivity ratio [2]: > 11 | Activity [13]: Active | IC50 [3]: 20000 nM | IC50 [4]: 793 nM | selectivity ratio [5]: > 274 | Survival [6]: >60 days | selectivity ratio [7]: > 43400 | Survival [19]: >51.5 days | IC50 [8]: 5 nM | Survival [9]: 26 days | Activity [10]: inactive

CC(C)NC(=N)c1ccc(-c2cc3cc(C(=N)NC(C)C)ccc3o2)c(O)c1
IC50 [1]: > 183000 nM | selectivity ratio [2]: > 101 | IC50 [3]: 1800 nM | IC50 [4]: 28 nM | selectivity ratio [5]: > 6540 | Survival [6]: >50.5 days | selectivity ratio [7]: > 8710 | Survival [19]: 26.8 days | IC50 [8]: 21 nM | Survival [9]: 18.5 days | Activity [10]: inactive | Activity [11]: inactive

Oc1cc(C2=NCCN2)cc2cc(-c3ccc(C4=NCCN4)cc3)oc12
IC50 [1]: > 203000 nM | selectivity ratio [2]: > 27 | IC50 [3]: 7400 nM | IC50 [4]: 22 nM | selectivity ratio [5]: > 9230 | Survival [6]: >49.8 days | selectivity ratio [7]: > 50800 | Survival [19]: >51.3 days | IC50 [8]: 4 nM | Survival [9]: >39 days

COc1ccc(C2=NCCN2)cc1-c1cc2cc(C3=NCCN3)ccc2o1
IC50 [1]: 30800 nM | selectivity ratio [2]: < 0.6 | Activity [13]: inactive | IC50 [3]: > 50000 nM | IC50 [4]: 65 nM | selectivity ratio [5]: 474 | Survival [6]: 8.5 days | selectivity ratio [7]: 1140 | IC50 [8]: 27 nM

N=C(N)c1ccc(-c2cc3ccc(C(=N)N)cc3o2)cc1
IC50 [1]: 800 nM | selectivity ratio [2]: 0.3 | Activity [13]: Active | IC50 [3]: 3100 nM | IC50 [4]: 3 nM | selectivity ratio [5]: 267 | Survival [6]: >60 days | selectivity ratio [7]: 114 | Survival [19]: >39.5 days | IC50 [8]: 7 nM | Survival [9]: 26.5 days | Activity [10]: inactive

CC(C)NC(=N)c1ccc(-c2cc3ccc(C(=N)NC(C)C)cc3o2)c(O)c1
IC50 [1]: > 183000 nM | selectivity ratio [2]: > 5 | IC50 [3]: 39000 nM | IC50 [4]: 597 nM | selectivity ratio [5]: > 307 | Survival [6]: >55.5 days | selectivity ratio [7]: > 20300 | Survival [19]: >51.8 days | IC50 [8]: 9 nM | Survival [9]: >46.5 days

Oc1ccc(C2=NCCN2)cc1-c1cc2ccc(C3=NCCN3)cc2o1
IC50 [1]: > 189000 nM | selectivity ratio [2]: > 6 | Activity [13]: inactive | IC50 [3]: 35000 nM | IC50 [4]: 103 nM | selectivity ratio [5]: > 1840 | Survival [6]: 14 days | selectivity ratio [7]: > 2280 | IC50 [8]: 83 nM
